The record followed here is ChEMBL document CHEMBL5143598, “Cytotoxic Sesquiterpenoids from Ammoides atlantica Aerial Parts” (J Nat Prod, 2022).

Usually IC50 stands for the concentration needed to halve the response being measured.

The source made the active and inactive calls. The rule behind the calls is not given here.

System in one data set: not listed separately
In words: Antiproliferative activity against human HaCaT cells assessed as reduction in cell viability measured after 48 hrs by colorimetric based MTT assay.
Details: not given
On the technique in general: Tetrazolium dyes change colour on reduction, which living cells bring about.
For `C=C1C(=O)O[C@H]2[C@H]1C[C@H](OC(C)=O)[C@](C)(O)[C@@]1(O)[C@@H](O)[C@H]3O[C@@]3(C)[C@H]21` (relative stereo), the IC50 at 48 h is above 10 µM.
On the same count and under the same terms, for `C=C1[C@@H]2[C@H]3OC(=O)C(COC(C)=O)=C3CC[C@@]2(C)[C@H](O)C[C@@H]1O` the value was above 10 µM.
Still for that read-out and setting: the figure for `C=C1C(=O)O[C@H]([C@H]2C(=O)C=C[C@]2(C)O)[C@@H]1CCC(C)=O` is above 10 µM.
In the case of `CC(C)(O)/C=C/[C@H]1OC(=O)C[C@]1(C)O` (relative stereo), the IC50 at 48 h is above 10 µM.
Same read-out and setting: for `C=C1C(=O)O[C@@H]2C1C[C@@H](OC(C)=O)[C@](C)(O)[C@@]13C=C[C@@](C)(OO1)C23` (some centres not stated) the value was 1.7 µM; for `C=C1C(=O)O[C@@H]2C1C[C@@H](OC(C)=O)[C@@](C)(O)[C@@]13O[C@@H]1[C@@H]1O[C@]1(C)[C@H]23` (some centres not stated), 1.6 µM.

The next data set relates to HaCaT. As to the kind of experiment: Induction of apoptosis in human HaCaT cells assessed as increase accumulation of hypodiploid nuclei cells at 5 to 40 uM measured after 24 hrs by PI staining based flow cytometry analysis. As to conditions: dose 5-40 µM. It counts as functional, cell-based. A digest of the protocol: (§1)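 A549, Jurkat or HaCaT cells plated at 3 × 10^4 cells/well, left 24 h, then exposed to 40, 20, 10 or 5 μM for 24 h. Staurosporine 0.2 μM served as positive control. Cells washed in PBS and stained 30 min at 4 °C in the dark with PI in 0.1% Triton X-100/0.1% sodium citrate. Analysed by flow cytometry with debris excluded by forward scatter and DNA on a log scale. Read-out is % hypodiploid nuclei. Three independent experiments in triplicate, mean ± SEM, Mann–Whitney U test.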
(In general: In flow cytometry, cells or beads pass a laser one at a time.)
Regarding `C=C1C(=O)O[C@@H]2C1C[C@@H](OC(C)=O)[C@@](C)(O)[C@@]13O[C@@H]1[C@@H]1O[C@]1(C)[C@H]23` (some centres not stated), the result was Active.

The next data set deals with Jurkat. In words: Induction of apoptosis in human Jurkat cells assessed as increase accumulation of hypodiploid nuclei cells measured after 24 hrs by PI staining based flow cytometry analysis. It counts as functional, cell-based. As to conditions: dose 5-40 µM, DDE = dose-dependent effect. Put shortly:
as §1
As for `C=C1C(=O)O[C@@H]2C1C[C@@H](OC(C)=O)[C@@](C)(O)[C@@]13O[C@@H]1[C@@H]1O[C@]1(C)[C@H]23` (some centres not stated), the Activity result is “Dde”.

A further data set deals with HaCaT. In words: Induction of cell cycle arrest in human HaCaT cells assessed as accumulation at G2 phase at 40 uM measured after 24 hrs by PI staining based flow cytometry analysis. It counts as functional.
Details: not given
A digest of the protocol:
(§2)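 HaCaT or Jurkat cells plated at 3 × 10^4 cells/well, left 24 h, then treated with 40, 20, 10 or 5 μM for 24 h. Staurosporine 0.2 μM served as positive control. DNA stained with PI and 10 000 events per sample acquired by flow cytometry. Percentages of cells in G0/G1, S and G2/M were derived from the DNA profiles. Three independent experiments in triplicate, mean ± SEM, Mann–Whitney U test.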
Turning to `C=C1C(=O)O[C@@H]2C1C[C@@H](OC(C)=O)[C@@](C)(O)[C@@]13O[C@@H]1[C@@H]1O[C@]1(C)[C@H]23` (some centres not stated), the result was Active.

Another data set concerns A549. As to the kind of experiment: Induction of apoptosis in human A549 cells assessed as increase accumulation of hypodiploid nuclei cells at 5 to 40 uM measured after 24 hrs by PI staining based flow cytometry analysis. As to conditions: dose 5-40 µM. The format is functional, cell-based. Put shortly:
as §1
On to `C=C1C(=O)O[C@@H]2C1C[C@@H](OC(C)=O)[C@@](C)(O)[C@@]13O[C@@H]1[C@@H]1O[C@]1(C)[C@H]23` (some centres not stated), for which the outcome was Active.

Another data set concerns MCF7. In words: Antiproliferative activity against human MCF7 cells assessed as reduction in cell viability measured after 48 hrs by colorimetric based MTT assay. The format is functional. As to conditions: MCF7, 48 h.
Take `C=C1C(=O)O[C@H]2[C@H]1C[C@H](OC(C)=O)[C@](C)(O)[C@@]1(O)[C@@H](O)[C@H]3O[C@@]3(C)[C@H]21` (relative stereo): the IC50 was above 10 µM.
Same read-out and setting: the figure for `C=C1[C@@H]2[C@H]3OC(=O)C(COC(C)=O)=C3CC[C@@]2(C)[C@H](O)C[C@@H]1O` is above 10 µM; for `C=C1C(=O)O[C@H]([C@H]2C(=O)C=C[C@]2(C)O)[C@@H]1CCC(C)=O` it is above 10 µM; for `CC(C)(O)/C=C/[C@H]1OC(=O)C[C@]1(C)O` (relative stereo) it is above 10 µM.
Still for that read-out and setting: for `C=C1C(=O)O[C@@H]2C1C[C@@H](OC(C)=O)[C@](C)(O)[C@@]13C=C[C@@](C)(OO1)C23` (some centres not stated) the value was above 10 µM.
Same read-out and setting: the figure for `C=C1C(=O)O[C@@H]2C1C[C@@H](OC(C)=O)[C@@](C)(O)[C@@]13O[C@@H]1[C@@H]1O[C@]1(C)[C@H]23` (some centres not stated) is 9.6 µM.

The next data set relates to A549. As to the kind of experiment: Antiproliferative activity against human A549 cells assessed as reduction in cell viability measured after 48 hrs by colorimetric based MTT assay. The format is functional. As to conditions: A549, 48 h.
On to `C=C1C(=O)O[C@H]2[C@H]1C[C@H](OC(C)=O)[C@](C)(O)[C@@]1(O)[C@@H](O)[C@H]3O[C@@]3(C)[C@H]21` (relative stereo), for which the IC50 is above 10 µM.
On the same count and under the same terms, the figure for `C=C1[C@@H]2[C@H]3OC(=O)C(COC(C)=O)=C3CC[C@@]2(C)[C@H](O)C[C@@H]1O` is above 10 µM; for `C=C1C(=O)O[C@H]([C@H]2C(=O)C=C[C@]2(C)O)[C@@H]1CCC(C)=O` it is above 10 µM.
On the same count and under the same terms, for `CC(C)(O)/C=C/[C@H]1OC(=O)C[C@]1(C)O` (relative stereo) the value was above 10 µM.
In the case of `C=C1C(=O)O[C@@H]2C1C[C@@H](OC(C)=O)[C@](C)(O)[C@@]13C=C[C@@](C)(OO1)C23` (some centres not stated), the IC50 was determined as 4.1 µM.
The same measure, in the same setting: the figure for `C=C1C(=O)O[C@@H]2C1C[C@@H](OC(C)=O)[C@@](C)(O)[C@@]13O[C@@H]1[C@@H]1O[C@]1(C)[C@H]23` (some centres not stated) is above 10 µM.

For a further data set, the system named is A549. In words: Induction of apoptosis in human A549 cells assessed as increase accumulation of hypodiploid nuclei cells measured after 24 hrs by PI staining based flow cytometry analysis. The format is functional, cell-based. As to conditions: dose 5-40 µM, DDE = dose-dependent effect. A digest of the protocol:
as §1
Turning to `C=C1C(=O)O[C@@H]2C1C[C@@H](OC(C)=O)[C@@](C)(O)[C@@]13O[C@@H]1[C@@H]1O[C@]1(C)[C@H]23` (some centres not stated), the Activity entry is “Dde”.

The subject of a further data set is Jurkat. In words: Antiproliferative activity against human Jurkat cells assessed as reduction in cell viability measured after 48 hrs by colorimetric based MTT assay. It counts as functional.
Details: not given
A digest of the protocol: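 Jurkat leukemia cells kept in RPMI with 10% FBS, 2 mM L-glutamine and penicillin/streptomycin at 37 °C, 5% CO2. Plated at 3.5 × 10^3 cells/well and left 24 h, then given fresh medium alone or with serial dilutions (40, 20, 10, 5 μM) for 48 h. Staurosporine 0.2 μM served as positive control. MTT added for 3 h, formazan dissolved in DMF/SDS solution at pH 4.5, OD read at 620 nm. Viability calculated as % of DMSO control. IC50 taken as the concentration giving 50% growth inhibition versus control.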
As to `C=C1C(=O)O[C@H]2[C@H]1C[C@H](OC(C)=O)[C@](C)(O)[C@@]1(O)[C@@H](O)[C@H]3O[C@@]3(C)[C@H]21` (relative stereo), the IC50 is above 10 µM.
The same measure, in the same setting: for `C=C1[C@@H]2[C@H]3OC(=O)C(COC(C)=O)=C3CC[C@@]2(C)[C@H](O)C[C@@H]1O` the value was above 10 µM; for `C=C1C(=O)O[C@H]([C@H]2C(=O)C=C[C@]2(C)O)[C@@H]1CCC(C)=O`, above 10 µM.
On the same count and under the same terms, for `CC(C)(O)/C=C/[C@H]1OC(=O)C[C@]1(C)O` (relative stereo) the value was above 10 µM; for `C=C1C(=O)O[C@@H]2C1C[C@@H](OC(C)=O)[C@](C)(O)[C@@]13C=C[C@@](C)(OO1)C23` (some centres not stated), 4.7 µM; for `C=C1C(=O)O[C@@H]2C1C[C@@H](OC(C)=O)[C@@](C)(O)[C@@]13O[C@@H]1[C@@H]1O[C@]1(C)[C@H]23` (some centres not stated), 5 µM.

The next data set has as its system Jurkat. As to the kind of experiment: Induction of cell cycle arrest in human Jurkat cells assessed as accumulation at S phase measured after 24 hrs by PI staining based flow cytometry analysis. It counts as functional. As to conditions: dose 5-40 µM, DDE = dose-dependent effect. Put shortly: as §2
Turning to `C=C1C(=O)O[C@@H]2C1C[C@@H](OC(C)=O)[C@@](C)(O)[C@@]13O[C@@H]1[C@@H]1O[C@]1(C)[C@H]23` (some centres not stated), the Activity result was “Dde”.

A further data set deals with A-375. As to the kind of experiment: Antiproliferative activity against human A-375 cells assessed as reduction in cell viability measured after 48 hrs by colorimetric based MTT assay. It counts as functional. As to conditions: A-375, 48 h.
On to `C=C1C(=O)O[C@H]2[C@H]1C[C@H](OC(C)=O)[C@](C)(O)[C@@]1(O)[C@@H](O)[C@H]3O[C@@]3(C)[C@H]21` (relative stereo), for which the IC50 is above 10 µM.
Regarding `C=C1[C@@H]2[C@H]3OC(=O)C(COC(C)=O)=C3CC[C@@]2(C)[C@H](O)C[C@@H]1O`, the IC50 was above 10 µM.
On the same count and under the same terms, the figure for `C=C1C(=O)O[C@H]([C@H]2C(=O)C=C[C@]2(C)O)[C@@H]1CCC(C)=O` is above 10 µM; for `CC(C)(O)/C=C/[C@H]1OC(=O)C[C@]1(C)O` (relative stereo) it is above 10 µM; for `C=C1C(=O)O[C@@H]2C1C[C@@H](OC(C)=O)[C@](C)(O)[C@@]13C=C[C@@](C)(OO1)C23` (some centres not stated) it is above 10 µM.
Still for that read-out and setting: the figure for `C=C1C(=O)O[C@@H]2C1C[C@@H](OC(C)=O)[C@@](C)(O)[C@@]13O[C@@H]1[C@@H]1O[C@]1(C)[C@H]23` (some centres not stated) is 3.7 µM.

A further data set concerns HaCaT. In words: Induction of apoptosis in human HaCaT cells assessed as increase accumulation of hypodiploid nuclei cells measured after 24 hrs by PI staining based flow cytometry analysis. It counts as functional, cell-based. As to conditions: dose 5-40 µM, DDE = dose-dependent effect. A digest of the protocol:
as §1
As for `C=C1C(=O)O[C@@H]2C1C[C@@H](OC(C)=O)[C@@](C)(O)[C@@]13O[C@@H]1[C@@H]1O[C@]1(C)[C@H]23` (some centres not stated), the Activity entry was “Dde”.
